Measured values as given in ChEMBL document CHEMBL3414486, “Synthesis of heterocycle-modified betulinic acid derivatives as antitumor agents” (Eur J Med Chem, 2015).
Calls of active or inactive are those of the source. The calls are words filed in the database; no cut-off is given here.

Tests used:
[1] = tested on: MCF7; test: Induction of apoptosis in human MCF7 cells assessed as late apoptotic cells at 20 uM after 24 hrs by annexin V-FITC/propidium iodide staining-based flow cytometric analysis (reference value: 0.84%); type: functional
[2] = tested on: PC-3; test: Selectivity index, ratio of IC50 for HAF to IC50 for human PC3 cells
Outline: (§1)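 SRB viability assay. Cells are seeded for 24 h, then exposed for 96 h to a concentration series from 20 mM DMSO stocks, with a DMSO control. Cells are fixed in 50% TCA (2 h, 4 °C), stained with 0.4% SRB for 10 min and washed with 1% acetic acid. Bound dye is dissolved in 10 mM Tris base and read at 515 nm. IC50 is averaged from at least 3 independent experiments. SI is IC50 in HAF divided by IC50 in the cancer line.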

[3] = tested on: HT-29; test: Selectivity index, ratio of IC50 for HAF to IC50 for human HT-29 cells; outline: as §1
[4] = tested on: NCI/ADR-RES; test: Induction of apoptosis in human MCF7/ADR cells assessed as late apoptotic cells at 20 uM after 24 hrs by annexin V-FITC/propidium iodide staining-based flow cytometric analysis (reference value: 1.48%); type: functional
[5] = tested on: 4T1; test: Selectivity index, ratio of IC50 for HAF to IC50 for mouse 4T1 cells; outline: as §1
[6] = tested on: MCF7; test: Induction of apoptosis in human MCF7 cells assessed as early apoptotic cells at 20 uM after 24 hrs by annexin V-FITC/propidium iodide staining-based flow cytometric analysis (reference value: 0.74%); type: functional
[7] = tested on: DU-145; test: Cytotoxicity against human DU145 cells assessed as growth inhibition after 96 hrs by SRB assay; type: functional, cell-based; conditions: DU-145, 96 h; outline: as §1
[8] = Selectivity index, ratio of IC50 for HAF to IC50 for human MDA-MB-231 cells; outline: as §1
[9] = tested on: T47D; test: Selectivity index, ratio of IC50 for HAF to IC50 for human T47D cells; outline: as §1
[10] = Cytotoxicity against human PC3 cells assessed as growth inhibition after 96 hrs by SRB assay; type: functional, cell-based; conditions: PC-3, 96 h; outline: as §1
[11] = tested on: HCT-116; test: Selectivity index, ratio of IC50 for HAF to IC50 for human HCT116 cells; outline: as §1
[12] = Cytotoxicity against human HCT116 cells assessed as growth inhibition after 96 hrs by SRB assay; type: functional, cell-based; conditions: HCT-116, 96 h; outline: as §1
[13] = tested on: HT-29; test: Cytotoxicity against human HT-29 cells assessed as growth inhibition after 96 hrs by SRB assay; type: functional, cell-based; conditions: HT-29, 96 h; outline: as §1
[14] = tested on: MDA-MB-231; test: Antimetastatic activity against human MDA-MB-231 cells at 2.5 to 10 uM after 12 hrs by transwell assay; type: functional, cell-based
[15] = tested on: MCF7; test: Selectivity index, ratio of IC50 for HAF to IC50 for human MCF7 cells; outline: as §1
[16] = tested on: MDA-MB-231; test: Induction of apoptosis in human MDA-MB-231 cells assessed as early apoptotic cells at 5 uM after 24 hrs by annexin V-FITC/propidium iodide staining-based flow cytometric analysis (reference value: 0.59%); type: functional
[17] = tested on: NCI/ADR-RES; test: Induction of apoptosis in human MCF7/ADR cells assessed as early apoptotic cells at 20 uM after 24 hrs by annexin V-FITC/propidium iodide staining-based flow cytometric analysis (reference value: 0.67%); type: functional
[18] = Cytotoxicity against human MCF7/ADR cells assessed as growth inhibition after 96 hrs by SRB assay; type: functional, cell-based; conditions: NCI/ADR-RES; outline: as §1
[19] = tested on: DU-145; test: Selectivity index, ratio of IC50 for HAF to IC50 for human DU145 cells; outline: as §1
[20] = tested on: 4T1; test: Cytotoxicity against mouse 4T1 cells assessed as growth inhibition after 96 hrs by SRB assay; type: functional, cell-based; conditions: 4T1, 96 h; outline: as §1
[21] = tested on: MCF7; test: Cytotoxicity against human MCF7 cells assessed as growth inhibition after 96 hrs by SRB assay; type: functional, cell-based; conditions: MCF7, 96 h; outline: as §1
[22] = tested on: MDA-MB-231; test: Cytotoxicity against human MDA-MB-231 cells assessed as growth inhibition after 96 hrs by SRB assay; type: functional, cell-based; conditions: MDA-MB-231, 96 h; outline: as §1
[23] = Cytotoxicity against HAF assessed as growth inhibition after 96 hrs by SRB assay; conditions: Homo sapiens; outline: as §1
[24] = tested on: NCI/ADR-RES; test: Selectivity index, ratio of IC50 for HAF to IC50 for human MCF7/ADR cells; outline: as §1
[25] = tested on: T47D; test: Cytotoxicity against human T47D cells assessed as growth inhibition after 96 hrs by SRB assay; type: functional, cell-based; outline: as §1
[26] = tested on: MDA-MB-231; test: Induction of apoptosis in human MDA-MB-231 cells assessed as late apoptotic cells at 5 uM after 24 hrs by annexin V-FITC/propidium iodide staining-based flow cytometric analysis (reference value: 2.4%); type: functional
[27] = tested on: MDA-MB-231; test: Induction of apoptosis in human MDA-MB-231 cells assessed as late apoptotic cells at 80 uM after 24 hrs by annexin V-FITC/propidium iodide staining-based flow cytometric analysis (reference value: 2.4%)
[28] = tested on: MDA-MB-231; test: Induction of apoptosis in human MDA-MB-231 cells assessed as early apoptotic cells at 80 uM after 24 hrs by annexin V-FITC/propidium iodide staining-based flow cytometric analysis (reference value: 0.59%)
[29] = tested on: MCF7; test: Induction of apoptosis in human MCF7 cells assessed as late apoptotic cells at 80 uM after 24 hrs by annexin V-FITC/propidium iodide staining-based flow cytometric analysis (reference value: 0.84%); type: functional
[30] = tested on: NCI/ADR-RES; test: Induction of apoptosis in human MCF7/ADR cells assessed as late apoptotic cells at 80 uM after 24 hrs by annexin V-FITC/propidium iodide staining-based flow cytometric analysis (reference value: 1.48%); type: functional
[31] = tested on: MCF7; test: Induction of apoptosis in human MCF7 cells assessed as early apoptotic cells at 80 uM after 24 hrs by annexin V-FITC/propidium iodide staining-based flow cytometric analysis (reference value: 0.74%); type: functional
[32] = tested on: MDA-MB-231; test: Antimetastatic activity against human MDA-MB-231 cells at 10 to 50 uM after 12 hrs by transwell assay relative to control; type: functional, cell-based
Outline: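 Transwell migration: 8 × 10^4 MDA-MB-231 cells in serum-free medium in the upper chamber, with 10% FBS medium below. Compound added to both chambers, then 12 h migration. Non-migrated cells swabbed off. Migrated cells fixed in 4% paraformaldehyde for 30 min, stained with 0.1% crystal violet for 5 min, and counted in 5 random fields. Inhibition normalized to untreated control migration.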

[33] = tested on: NCI/ADR-RES; test: Induction of apoptosis in human MCF7/ADR cells assessed as early apoptotic cells at 80 uM after 24 hrs by annexin V-FITC/propidium iodide staining-based flow cytometric analysis (reference value: 0.67%); type: functional
[34] = tested on: MCF7; test: Induction of apoptosis in human MCF7 cells assessed as early apoptotic cells at 1 uM after 24 hrs by annexin V-FITC/propidium iodide staining-based flow cytometric analysis (reference value: 0.74%); type: functional
[35] = tested on: MCF7; test: Induction of apoptosis in human MCF7 cells assessed as late apoptotic cells at 1 uM after 24 hrs by annexin V-FITC/propidium iodide staining-based flow cytometric analysis (reference value: 0.84%); type: functional
[36] = tested on: NCI/ADR-RES; test: Induction of apoptosis in human MCF7/ADR cells assessed as early apoptotic cells at 1 uM after 24 hrs by annexin V-FITC/propidium iodide staining-based flow cytometric analysis (reference value: 0.67%); type: functional
[37] = tested on: NCI/ADR-RES; test: Induction of apoptosis in human MCF7/ADR cells assessed as late apoptotic cells at 1 uM after 24 hrs by annexin V-FITC/propidium iodide staining-based flow cytometric analysis (reference value: 1.48%); type: functional

Row | SMILES | Ratio IC50 [2] | Ratio IC50 [3] | Ratio IC50 [5] | IC50 [7] [µM] | Ratio IC50 [8] | Ratio IC50 [9] | IC50 [10] [µM] | Ratio IC50 [11] | IC50 [12] [µM] | IC50 [13] [µM] | Ratio IC50 [15] | IC50 [18] [µM] | Ratio IC50 [19] | IC50 [20] [µM] | IC50 [21] [µM] | IC50 [22] [µM] | IC50 [23] [µM] | Ratio IC50 [24] | IC50 [25] [µM] | also measured
1 | C=C(C)[C@@H]1CC[C@]2(C(=O)O)CC[C@]3(C)[C@H](CC[C@@H]4[C@@]5(C)CC[C@H](NC(=O)C6CCNCC6)C(C)(C)[C@@H]5CC[C@]43C)[C@@H]12 | 4 | 4.6 | 2.5 | 2.45 | 4.4 | 3.2 | 1.11 | 4 | 1.11 | 0.97 | 8.2 | 0.33 | 1.8 | 1.77 | 0.54 | 1.01 | 4.45 | 13.5 | 1.4 | Activity [1]: 4.15%; Activity [4]: 6.35%; Activity [6]: 16.17%; Activity [14]: Active; Activity [16]: 5.56%; Activity [17]: 12.81%; Activity [26]: 25.87%
2 | C=C(C)[C@@H]1CC[C@]2(C(=O)O)CC[C@]3(C)[C@H](CC[C@@H]4[C@@]5(C)CC[C@H](O)C(C)(C)[C@@H]5CC[C@]43C)[C@@H]12 [BETULINIC ACID] | 1.3 | 2 | 2.5 | 36.2 | 1 | 2.2 | 27.5 | 1.6 | 22.1 | 17.3 | 1.5 | 38.5 | 0.9 | 14 | 22.6 | 34.6 | 34.5 | 0.9 | 15.6 | Activity [27]: 27.58%; Activity [28]: 1.94%; Activity [29]: 1.3%; Activity [30]: 2.64%; Activity [31]: 16.58%; Activity [32]: Active; Activity [33]: 4.6%
3 | CC(=O)O[C@@]12CO[C@@H]1C[C@H](O)[C@@]1(C)C(=O)[C@H](O)C3=C(C)[C@@H](OC(=O)[C@H](O)[C@@H](NC(=O)OC(C)(C)C)c4ccccc4)C[C@@](O)([C@@H](OC(=O)c4ccccc4)[C@H]21)C3(C)C.O.O.O [DOCETAXEL] |  |  |  |  |  |  |  |  |  |  |  | 5.18 |  |  | 0.005 |  |  |  |  | Activity [34]: 5.61%; Activity [35]: 10.63%; Activity [36]: 1.38%; Activity [37]: 1.58%
